Experimental findings from ChEMBL document CHEMBL1131490, “1,4-Cyclohexanecarboxylates: potent and selective inhibitors of phosophodiesterase 4 for the treatment of asthma” (J Med Chem, 1998) are described below.

pEC50, pIC50: −log10 of the molar value.

Data set [1] relates to Mus musculus. The data set is described as follows: Reversal of reserpine-induced hypothermia in the mouse on peroral administration. The following applies: po. The data set is classed as functional.
The species entered for data set [2] is Canis familiaris. Kind of data set: Emetic effect in dogs. The data set is classed as functional. The following applies: Canis lupus familiaris.
A short description of data set [3]: (§1) Inhibition of lipopolysaccharide (LPS)-induced TNF alpha release by human monocytes. The data set is classed as functional.
The species named for data set [4] is Mus musculus. The data set is described as follows: Inhibition of lipopolysaccharide (LPS)-induced TNF alpha generation in mouse. The data set is classed as functional. Conditions: read-out: ID50 (the source's name). In short, it runs like this:
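Human monocytes adoptively transferred into mice, then LPS challenge. Compound dosed orally; human TNFα generation measured. ID50 taken from the mean response of three to eight animals.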

The subject of data set [5] is Cavia porcellus. Kind of data set: Antigen-induced bronchoconstriction in guinea pigs after peroral administration 1 hour pre-treatment. Conditions: po, read-out: ID50 (the source's name). The data set is classed as functional.
Another data set is filed under the species Oryctolagus cuniculus. The data set is described as follows: Stimulation of acid secretion from rabbit parietal glands. The data set is classed as functional.
In data set [6] the test system is Cavia porcellus. The data set is described as follows: Antigen-induced bronchoconstriction in guinea pigs after iv administration 10 min pre-treatment. In kind it is functional. Conditions: read-out: ID50 (the source's name). An outline of the steps:
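Anesthetized guinea pigs, compound given intravenously, with bronchoconstriction provoked by antigen challenge.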

A further data set addresses Phosphodiesterase 4 (Homo sapiens, UniProt P27815+Q08499+Q07343+Q08493). The data set is described as follows: Inhibition activity against human monocyte derived PDE4 catalytic activity (LPDE4). The data set is classed as protein assay.
Data set [7] is described as follows: The value for hypothermia against antigen provocation (po). Conditions: in vivo.
For data set [8], the species on record is Mus musculus. The data set is described as follows: Reversal of reserpine-induced hypothermia in mouse by peroral dose. In kind it is functional. Conditions: po.
The test system of data set [9] is Canis familiaris. The data set is described as follows: Emetic effect in dogs by intravenous administration. Conditions: Canis lupus familiaris. In kind it is functional.
The species entered for another data set is Homo sapiens. The description is as §1. In kind it is functional.
Data set [10] is filed under the species Mus musculus. Kind of data set: Reversal of reserpine-induced hypothermia in the mouse. In kind it is functional.

In the case of `COc1ccc([C@@H]2CNC(=O)C2)cc1OC1CCCC1` [(-)-ROLIPRAM], the ED50 is 0.2 mg/kg in the data set on Mus musculus [1]; 0.04 mg/kg in the data set filed under Canis familiaris [2]; 5.1 mg/kg in the data set listed under Mus musculus [4]; 2 mg/kg in the data set on Cavia porcellus [5]; 0.2 mg/kg with Cavia porcellus [6]. This compound had a pIC50 in data set [3] of 7.15. Further, in the data set listed under Oryctolagus cuniculus, the pEC50 was 8.40.

At Phosphodiesterase 4, `COc1ccc(C2CCC(C(=O)O)CC2)cc1OC1CCCC1` (stereo not given) returned an IC50 of 1200 nM.

Regarding `COc1ccc(C2(C#N)CCC(c3nnn[nH]3)CC2)cc1OC1CCCC1` (stereo not given), on Phosphodiesterase 4, the IC50 is reported as 740 nM.

In the case of `COc1ccc(C2(CF)CCC(=O)CC2)cc1OC1CCCC1`, the IC50 at Phosphodiesterase 4 is reported as 1180 nM.

For the compound `C#CC1(c2ccc(OC)c(OC3CCCC3)c2)CCC(=O)CC1`, the IC50 against Phosphodiesterase 4 is 80 nM.

In turn, `COc1ccc(C2CC(=O)N(Cc3ccc(N)cc3)C2)cc1OC1CCCC1` (stereo not given) registered an IC50 against Phosphodiesterase 4 of 52 nM. In addition, the ED50 with Cavia porcellus [6] was 0.5 mg/kg.

In the case of `COc1ccc(C2CCC(=O)C2)cc1OC1CCCC1` (stereo not given), the IC50 at Phosphodiesterase 4 is recorded as 500 nM.

Regarding `COc1ccc(C2CCC(C(=O)O)C2)cc1OC1CCCC1` (stereo not given), the selectivity ratio in [7] was 0.17. On Phosphodiesterase 4, the IC50 came out at 1200 nM. The ED50 in the data set with Mus musculus [1] came to 0.5 mg/kg; with Cavia porcellus [5], 3 mg/kg; with Cavia porcellus [6], 0.5 mg/kg.

`COc1ccc(C2(CO)CCC(=O)CC2)cc1OC1CCCC1` came in with a half-inhibitory concentration (IC50) against Phosphodiesterase 4 of 2500 nM.

`COc1ccc([C@@H]2CC(=O)N(Cc3ccc(N)cc3)C2)cc1OC1CCCC1`: at Phosphodiesterase 4, the IC50 is reported as 195 nM. Moreover, the ED50 in the data set on Cavia porcellus [6] was 10 mg/kg.

Turning to `COc1ccc(C2(C#N)CCC(=O)CC2)cc1OC1CCCC1`, the IC50 against Phosphodiesterase 4 was determined as 44 nM.

With `COc1ccc([C@H]2CNC(=O)C2)cc1OC1CCCC1` [S-ROLIPRAM], the ED50 was 2 mg/kg in the data set on Cavia porcellus [5], over 10 mg/kg in the data set listed under Mus musculus [8] and 0.2 mg/kg in the data set with Cavia porcellus [6].

Compound `COc1ccc(C2(C=O)CCC(=O)CC2)cc1OC1CCCC1` came in with an IC50 against Phosphodiesterase 4 of 340 nM.

For `COc1ccc([C@]2(C#N)CC[C@@H](C(=O)O)CC2)cc1OC1CCCC1` (stereo in doubt; 1) [CILOMILAST], the ED50 in the data set with Canis familiaris [9] amounted to 4.6 mg/kg; in the data set listed under Mus musculus [4], 4.9 mg/kg; in the data set filed under Mus musculus [10] it was 2.3 mg/kg; in the data set on Cavia porcellus [6], 1.8 mg/kg. The pIC50 in the data set filed under Homo sapiens was 6.96. In the data set listed under Oryctolagus cuniculus, this compound showed a negative logarithm of the EC50 (pEC50) of 6.10.

Compound `COc1ccc(C2(C(N)=O)CCC(=O)CC2)cc1OC1CCCC1` registered an IC50 on Phosphodiesterase 4 of 320 nM.

On Phosphodiesterase 4, `COc1ccc(C2CCC(=O)CC2)cc1OC1CCCC1` returned an IC50 of 120 nM.

As usually defined, the pIC50 is the IC50 on a negative log10 scale, so that one unit is a factor of ten. The low end stands for a high IC50, the high end for a low IC50. In general, pEC50 refers to the EC50 on a negative log10 scale, so that one unit is a factor of ten. As usually defined, the IC50 is the midpoint of a concentration-inhibition curve. The low end stands for greater potency, the high end for weaker potency.
